Key:
zebrafish embryos = settings: for CE (effective concentration to cause no-eyes phenotype): zebrafish embryos
[1] = tested on: β-catenin–TCF activity in 293T cells; experiment: In vitro β-catenin–TCF assay; assay type: cell-based; settings: 4 μM 3F8 added to the medium, 18 h
Method in brief: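 293T cells in 24-well plates were transfected with 200 ng superTOPflash reporter plasmid plus 20 ng Renilla luciferase (RLTK) control plasmid. Test compound was added 24 h after transfection and left for 18 h. Cell extracts were assayed sequentially for firefly and Renilla luciferase in a dual-luciferase system, and firefly readings were normalized to Renilla.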

GSK3β = GSK3β (Homo sapiens, UniProt P49841); experiment: Kinase profiling; assay type: biochemical, mammalian; settings: 5 μM 3F8 in 1% DMSO; panel of 22 kinases
Chain of GSK3β (P49841 whole entry): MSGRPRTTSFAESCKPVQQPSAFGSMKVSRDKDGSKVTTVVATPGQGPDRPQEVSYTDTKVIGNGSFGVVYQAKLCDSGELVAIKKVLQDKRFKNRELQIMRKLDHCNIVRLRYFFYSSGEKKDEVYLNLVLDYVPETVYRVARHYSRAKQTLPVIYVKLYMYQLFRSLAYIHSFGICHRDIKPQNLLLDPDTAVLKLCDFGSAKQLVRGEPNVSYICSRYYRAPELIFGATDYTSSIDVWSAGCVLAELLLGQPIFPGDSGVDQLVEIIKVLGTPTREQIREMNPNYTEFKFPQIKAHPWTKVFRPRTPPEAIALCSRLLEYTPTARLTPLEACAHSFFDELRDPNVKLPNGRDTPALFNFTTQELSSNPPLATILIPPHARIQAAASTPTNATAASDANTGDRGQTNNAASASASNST

inhibition of GSK3β activity (GSK3β) [%]	Structure (SMILES)	CE (effective concentration to cause no-eyes phenotype) (zebrafish embryos) [µM]	luciferase read out increase (superTOPflash) [1]	no-eyes embryos that developed a forebrain and eyes after removal of compound (zebrafish embryos; 2 days of treatment, washed out, scored by 5 dpf) [%]	concentration giving no-eyes phenotype in all embryos (zebrafish embryos; treated at the 2-cell stage) [µM]	concentration required for effect on brain development (zebrafish embryos; treated at the 2-somite stage (after gastrulation), no effect at highest dose) [µM]	concentration required for no-eyes phenotype (zebrafish embryos; treated at the shield stage) [µM]
	COC(=O)c1ccc[cH-]1.O=C1NC(=O)c2c1c1cccnc1c1[n-]c3c(Br)cc(O)cc3c21.[CH+]=O.[Ru] [GSK-3 inhibitor XV, reference compound]	1					
91	CCc1nc2c(c3cc(OC)c(OC)cc13)C(=O)NC2=O [3F8, 5-ethyl-7,8-dimethoxy-1H-pyrrolo[3,4-c]-isoquinoline-1,3-(2H)-dione]	7.5	approximately 15 fold	22	3.75	> 75	11.25
